TLR4 MyD88 comp – TLR4-MyD88 interaction inhibition in cells. O00206+Q99836. AID 861. inhibition, % at 8.4 µM. HeLa CL3-4 TLR4/MyD88 BLA complementation, FRET ratio. 0.18% of 200,000 active; in the data active means inhibition above about 25%
SR-BI uptake up – enhances SR-BI lipid uptake from DiI-HDL; CHO ldlA[mSR-BI] cells, DiI-HDL uptake fluorescence, 3 h; 100 = double the neutral-control signal; activation, % at 12.5 µM; 0.096% of 320,000 active;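 active means mean replicate activation of at least 60% and every replicate at or above 60%; inconclusive means mean or all-replicate condition met, but not both; inactive means mean below 60% and not all replicates reaching 60%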
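Test system: SR-BI-overexpressing, LDLR-lacking CHO cells; Also added: labelled HDL, 10 µg/mL; Measured by: bottom-read cell fluorescence after medium removal, ex 550/em 595 nm; Timing: 3 h uptake period with compound, 37 °C; Buffer or medium: F12, 0.5% BSA, 25 mM HEPES; Doses: single compound concentration, delivered by pin transfer.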
SR-BI DiI inh – mouse SR-BI HDL lipid transfer inhibition | inhibition, % at 12.5 µM | 0.96% of 320,000 active | ldlA[mSR-BI] CHO cells, DiI-HDL uptake fluorescence, 3 h;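 active means mean replicate inhibition of at least 70% and a set share of replicates each scoring 70 or more; inconclusive means meets just one of the two criteria; inactive means fails both criteria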
NOD2 RIPK2 PPI – inhibitors of human NOD2-RIPK2 interaction. inhibition, % at 4.98 µM. CHO BLA complementation NOD2-RIPK2, CCF4 ratio. 0.38% of 360,000 active. AID 624267. O43353; in the data active means inhibition above about 21%
Target sequence (O43353 whole entry, looked up): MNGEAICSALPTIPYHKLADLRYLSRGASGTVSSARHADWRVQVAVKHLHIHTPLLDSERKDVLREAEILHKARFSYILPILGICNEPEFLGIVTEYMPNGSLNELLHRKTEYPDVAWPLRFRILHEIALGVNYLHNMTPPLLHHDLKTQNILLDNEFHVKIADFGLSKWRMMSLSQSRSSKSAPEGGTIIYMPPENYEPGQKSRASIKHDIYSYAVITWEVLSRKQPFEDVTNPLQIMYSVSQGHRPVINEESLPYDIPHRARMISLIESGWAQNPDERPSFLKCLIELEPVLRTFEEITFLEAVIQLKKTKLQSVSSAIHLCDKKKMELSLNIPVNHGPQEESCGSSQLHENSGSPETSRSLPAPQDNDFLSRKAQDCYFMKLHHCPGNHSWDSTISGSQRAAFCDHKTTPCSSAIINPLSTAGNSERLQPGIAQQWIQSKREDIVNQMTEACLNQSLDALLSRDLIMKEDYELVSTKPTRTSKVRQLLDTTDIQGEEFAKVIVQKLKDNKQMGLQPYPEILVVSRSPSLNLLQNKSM
Lipid droplet – hepatic lipid droplet formation modulation; AML12 mouse hepatocytes, oleate lipid droplets, BODIPY imaging; inhibition, % at 6.5 µM; 0.4% of 240,000 active; AID 1656;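 active means lipid droplet intensity inhibited by at least 50%, with more than 500 cells counted; inconclusive means wells with under 300 cells, treated as cytotoxic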
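Assay system: AML12 hepatocytes (mouse); Probe or stimulus: oleic acid at 100 µM to induce lipid droplet formation; Dosing: compound at 6.5 µM only; Schedule: compound with oleate, overnight; Detection: fluorescence imaging, 20x objective, two fields per well; Measure: % inhibition of lipid droplet signal.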
TLR9-MyD88 block – blocks human TLR9 binding to MyD88; Q9NR96+Q99836; CHO BLA complementation TLR9-MyD88, CCF4 FRET ratio; inhibition, % at 4.98 µM; 0.21% of 340,000 active; AID 504734;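 active means inhibition above the mean over all tested compounds plus 3 SD, cut at about 21% in these data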
Hits are given with their value; n = inactive; u = inconclusive; x = no result shown. The list is not random: actives were taken first. Their share in the collection is about 1.6%.

SMILES | TLR4 MyD88 comp | SR-BI uptake up | SR-BI DiI inh | NOD2 RIPK2 PPI | Lipid droplet | TLR9-MyD88 block
CCc1nc2c(OCC(=O)N3CCOCC3)cccn2c1N(C)C(=O)COc1ccccc1 | x | x | x | n | x | x
CCN(CC)CC(O)Cn1c(C)c(-c2ccccc2)c2cc([N+](=O)[O-])ccc21 (stereo unspecified) | x | n | 89.1 | n | x | n
COc1ccccc1OCC(=O)Nc1nc(-c2ccc(S(=O)(=O)N3CCOCC3)cc2)cs1 | n | n | 73.0 | n | x | n
O=C(N/N=C/c1cn(-c2ccccc2)nc1-c1ccc(F)cc1)c1ccc2c(c1)OCO2 | n | n | 74 | n | x | n
O=C(CN1C(=O)NC2(CCCC2)C1=O)Nc1ccc(F)c(Cl)c1 | x | x | x | n | n | n
COCc1c(C#N)c(NCc2cc(OC)c(OC)c(OC)c2)nc(C)c1[N+](=O)[O-] | x | n | u | n | n | n
Cc1ccc(-c2cc(C(=O)N/N=C/c3c[nH]c4ccccc34)[nH]n2)cc1 | n | n | 89 | n | n | n
O=C(NNC(=O)c1ccccc1O)c1ccc(NS(=O)(=O)c2ccc(F)cc2)cc1 | x | n | 87 | n | x | n
Cc1cc(OCC(=O)Nc2ccncc2)cc(C)c1Cl | x | n | n | n | n | n
COc1ccccc1CCNC(=O)c1cccc(NC(=O)CC2SC(N3CCCCC3)=NC2=O)c1 (stereo unspecified) | x | n | 80.5 | n | x | n
Cc1cc(NC(=O)c2ccc(F)cc2F)n(-c2nc3ccccc3[nH]2)n1 | n | n | n | n | x | n
O=C(CNC(=O)c1ccco1)OCC(=O)c1ccc(Cl)cc1Cl | n | n | n | n | n | n
Nc1c(-c2ccc(C(F)(F)F)cc2)nc2ncccn12 | x | x | x | n | x | x
O=C1c2cccc3cccc(c23)C(=O)N1CC1CCN(CC(O)COCc2ccc3c(c2)OCO3)CC1 (stereo unspecified) | n | n | 70.2 | n | n | n
Cc1ccc(C2(c3noc(CN(C)Cc4cnn(C)c4)n3)CCCC2)cc1 | n | 122 | n | n | n | n
CC(C)c1ccc(/C=C(\c2nc3ccccc3[nH]2)S(=O)(=O)c2ccccc2)cc1 | n | n | n | n | 54.4 | n
COc1cc2c(cc1NC(=O)C(Cl)Cl)-c1ccc(NC(=O)C(Cl)Cl)cc1C2 | x | n | 83.0 | n | x | n
O=C(N/N=C/c1c[nH]c2ccccc12)c1cc(-c2ccc3ccccc3c2)n[nH]1 | n | n | 73 | n | n | n
Cc1ccccc1NS(=O)(=O)c1cc(C(=O)Nc2cccc(N(C)S(C)(=O)=O)c2)ccc1C | n | n | 71.4 | n | x | n
Cc1ccc(SCc2c(C(=O)N/N=C/c3ccc4c(c3)OCO4)nnn2-c2nonc2N)cc1 | x | n | n | n | n | n
O=C(NN=Cc1ccccc1OC(F)F)c1cccc(S(=O)(=O)N2CCCC2)c1 | x | n | 71.9 | n | x | n
CCC(CO)Oc1cc(NC(=O)c2ccc([N+](=O)[O-])cc2)c2ncn(C(C)C)c2c1 (stereo unspecified) | x | n | n | n | x | n
CC(CCc1ccccc1)NC(=O)C1CCCN(C(=O)c2cc3sccc3n2C)C1 (stereo unspecified) | n | n | 79.6 | n | n | n
O=C(Cn1nc(Br)nc1Br)c1ccccc1 | x | n | n | n | n | n
CCCc1c(C(=O)N/N=C/c2ccccc2C(F)(F)F)nnn1-c1nonc1N | x | n | 75.7 | n | n | n
SMILES | TLR4 MyD88 comp | SR-BI uptake up | SR-BI DiI inh | NOD2 RIPK2 PPI | Lipid droplet | TLR9-MyD88 block
C/C(=C\C(=O)c1ccc(Br)cc1)NNC(=O)c1ccccc1 | x | n | 86.1 | n | x | n
CCOc1ccc(/C=C/C(=O)N(CC)CC(=O)Nc2ccc3c(c2)OCCO3)cc1OCC | x | n | 74.4 | n | n | n
CCOC(=O)c1csc(NC(=O)c2cc(OC)c(OC)c(OC)c2)n1 | n | n | 77.2 | n | x | n
COC(=O)c1cc(C(=O)c2ccc(Cl)cc2)n2c(=O)/c(=C\N(C)C)sc12 | n | n | n | n | n | n
COc1cc(NC(=O)c2cccc([N+](=O)[O-])c2)ccc1NC(=O)c1ccco1 | n | n | 88.7 | n | n | n
OCCC1CN(Cc2ccc3c(c2)CCO3)CCN1Cc1ccc(F)cc1 (stereo unspecified) | n | n | n | n | n | n
Cc1nc(NC(=O)/C=C/c2ccccc2)sc1C(=O)Nc1ccccc1 | n | n | 76.2 | n | x | n
O=C(Nc1cccnc1)c1cnn2c(C(F)F)cc(C3CC3)nc12 | n | n | n | n | n | n
O=C(Nc1cccc(F)c1)c1ccc(-c2cccnc2)c2ccoc12 | x | x | x | n | x | x
CCOc1ccc(-c2c(C(=O)N/N=C/c3ccc(Cl)cc3)nnn2-c2nonc2N)cc1 | x | n | n | n | n | n
COc1cc(/C=N/NC(=O)c2cncc(Br)c2)cc([N+](=O)[O-])c1O | x | n | 119.7 | n | x | n
COc1cc(CNc2nc(C)c([N+](=O)[O-])c(C)c2C#N)cc(OC)c1 | n | n | 75.8 | n | n | n
COc1cc(-c2nc(-c3cccc(C)c3)no2)cc(OC)c1OC | n | n | 84 | n | n | n
Nc1nc(-c2ccccc2)c(N=Nc2ccc(Cl)cc2)s1 | n | n | 86 | n | 93 | n
Cc1cc(C(=O)COC(=O)c2ccc(NC(=O)CC#N)cc2)c(C)n1CC(F)(F)F | x | x | x | n | x | n
Cc1ccc(C(=O)/C=C/c2c[nH]c3ccccc23)cc1 | n | n | n | 25.2 | x | n
CCN(CC)S(=O)(=O)c1ccc2oc(C(=O)Nc3ccc(OC)cc3OC)c(C)c2c1 | n | n | 77 | n | x | n
CCOC(=O)c1c(S(=O)(=O)Nc2ccccc2OCC)c(C)n(C)c1C | x | n | n | n | n | n
CNC(=O)c1ccc(-c2sc3nc(N4CCOCC4)c4c(c3c2N)CCCC4)o1 | n | n | 87 | n | x | n
Cc1cc(N/N=C/c2ccccc2O)nc(-c2ccccc2O)n1 | n | n | n | n | n | n
O=c1c2ccccc2nc2n1C(CSCc1ccc(Cl)cc1Cl)CS2 (stereo unspecified) | n | n | n | n | x | n
Cc1c(OCC(N)=O)ccc2c(-c3ccccc3)cc(=O)oc12 | x | n | n | n | n | n
COc1cc(OC)c(C(=O)NC2CCCc3ccccc32)cc1OC (stereo unspecified) | x | n | n | n | n | n
Nc1nc(-c2ccccc2)c(-c2ccccc2)s1 | n | n | n | n | x | n
Cc1cccc2sc(NNC(=O)c3ccc(S(=O)(=O)N4CC(C)CC(C)C4)cc3)nc12 (stereo unspecified) | n | n | 130.8 | n | n | n
O=C(CCCN1C(=O)/C(=C/c2cccs2)SC1=S)NNC(=O)c1ccccc1O | n | n | 103.7 | n | n | n
COc1ccc(OC)c(NC(=O)c2cccc(C)c2[N+](=O)[O-])c1 | n | n | 72.5 | n | n | n
